One block for each molecule: values may come before it. Ends that are not written are not given here.
What was measured:
[1] = target: T1, I-A^u (Mus musculus, UniProt P06344+P14438); settings: for Copy/cell: peptides eluted from I-A^u, T cell–depleted B10.PL splenocytes, MBP 95 μg/ml, 16 h, 37°C, based on copy number/cell of MBPAc1-18, determined by comparison to angiotensin control; for times more detected than MBP125–135 peptides: eluted from I-A^u, MBP-pulsed splenocytes
T1 sequence (P14438 1-227): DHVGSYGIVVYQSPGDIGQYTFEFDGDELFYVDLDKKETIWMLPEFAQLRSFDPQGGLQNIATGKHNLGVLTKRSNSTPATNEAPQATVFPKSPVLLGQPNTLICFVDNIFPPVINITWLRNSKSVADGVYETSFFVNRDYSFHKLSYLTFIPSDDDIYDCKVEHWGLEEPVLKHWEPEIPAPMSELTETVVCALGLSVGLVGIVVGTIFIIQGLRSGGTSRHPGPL
T1 sequence (P06344 28-263): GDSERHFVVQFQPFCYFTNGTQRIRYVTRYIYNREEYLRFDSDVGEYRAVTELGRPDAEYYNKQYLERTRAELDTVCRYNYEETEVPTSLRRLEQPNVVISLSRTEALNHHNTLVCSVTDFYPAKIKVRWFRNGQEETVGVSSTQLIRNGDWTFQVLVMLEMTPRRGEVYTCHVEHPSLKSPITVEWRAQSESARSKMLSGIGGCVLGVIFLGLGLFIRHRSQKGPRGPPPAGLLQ
In short: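 Spleen cells depleted of T cells (2 × 10^6 cells/ml in RPMI) were incubated 16 h at 37°C with MBP (95 μg/ml). I-Au was captured with anti-I-Au antibody on Protein A beads. Peptides were eluted in 10% acetic acid through a 10 kD filter. About 6 × 10^6 cell equivalents were spiked with 2 fmol angiotensin I and run on C18 gradient LC into FT-ICR MS. Amounts were normalized to the angiotensin standard, and identity was confirmed by CAD MS/MS and coelution with synthetic peptide.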

[2] = target: T1, I-A^u; settings: cited from earlier work
[3] = test system: T cells from MBP-primed mice; settings: synthetic peptides; cited from earlier work
[4] = target: Detergent soluble I-A^u (mouse); experiment: dissociation kinetics of fluorescein-labelled peptide
[5] = target: T1, I-A^u; experiment: Dissociation of fluorescein-labeled MBP peptides from soluble I-A^u; assay type: binding; settings: for dissociation kinetics (in words): fluorescein-labeled peptide, soluble I-A^u, 1 h at 37°C, Fig. 2
[6] = test system: MBPAc1–11-specific TCR Tg T cells; assay type: cell-based, mouse; settings: 50 uM peptide; fixed splenocytes; two TCR Tg lines
In short: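 T cells from MBPAc1–11 TCR transgenic mice were purified with anti-Vα2.3 or anti-Vβ8.1/8.2 and sorted free of I-Au+ cells. They were plated at 2 × 10^5/well in complete RPMI with 50 uM peptide or 95 μg/ml MBP. APCs were 10^6 splenocytes per well, either irradiated live or fixed in 0.1% paraformaldehyde for 5 min at room temperature. Cultures ran 48 h, were pulsed with [3H]-thymidine and harvested 18 h later.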

[7] = by competition for I-A^u binding; cited from earlier work
[8] = test system: MBP-specific T cells; settings: B10.PL MBP-deficient shiverer (MBP^−/−) mice; cited from earlier work
[9] = biphasic dissociation, 1 h incubation at 37°C, pH 5.3, HPSEC fluorescence
[10] = incubation with I-A^u for 1 h at 37°C

Molecule: MBP125–135: synthetic peptide; core epitope within MBP121–150 (TAASGGLDVMA; UniProt P04370 125-135, looked up, fragment)
affinity for I-A^u (in words) [2]: high affinity for I-A^u
stimulation of T cells from MBP-primed mice [3]: stimulated T cells from MBP-primed mice

Molecule: 124-137: MBP peptide from the MBP121–150 region eluted from I-A^u (PTAASGGLDVMASQ; UniProt P04370 124-137, looked up, fragment)
Copy/cell [1]: 9.2 copy/cell

Molecule: MBPAc1–18 (synthetic, fluorescein-labelled) (peptide)
dissociation half-life, fast phase (t1/2fast) [4]: 3.7 h
dissociation half-life, slow phase (t1/2slow) [4]: 117 h
percent of bound peptide in long-lived complexes [4]: 62%
percent of bound peptide in short-lived complexes [4]: 38%
percent of bound peptide in the long phase [4]: 77%

Molecule: MBPAc1–17: N-acetylated NH2-terminal MBP peptide eluted from I-A^u
times more detected than MBP125–135 peptides [1]: ~20 times

Molecule: MBPAc1–11 (synthetic, fluorescein-labelled) (peptide)
dissociation half-life (t1/2) [4]: 0.5 h

Molecule: MBPAc9–20: MBP peptide (rat) of earlier work (ref 17) (Ac-RHGSKYLATAST; UniProt P02688 10-21, looked up, fragment)
inhibition of EAE [7]: inhibited EAE induced by immunization with rat MBPAc1–11

Molecule: 120-137: MBP peptide from the MBP121–150 region eluted from I-A^u (IQEDPTAASGGLDVMASQ; UniProt P04370 120-137, looked up, fragment)
Copy/cell [1]: 3.4 copy/cell

Molecule: rat MBPAc5–20: rat MBP peptide of earlier work (ref 17)
inhibition of EAE [7]: inhibited EAE induced by immunization with rat MBPAc1–11

Molecule: MBP136–146: synthetic peptide; epitope within MBP121–150 (SQKRPSQRSKY; UniProt P04370 136-146, looked up, fragment)
affinity for I-A^u (in words) [2]: high affinity for I-A^u
stimulation of T cells from MBP-primed mice [3]: stimulated T cells from MBP-primed mice

Molecule: MBPAc1–11: N-acetylated NH2-terminal MBP epitope, low affinity I-A^u register (Ac-MGNHSGKRELS; UniProt P04370 1-11, looked up, fragment)
dissociation kinetics (in words) [5]: monophasic fast dissociation
binding to I-A^u (in words) [2]: binds I-A^u poorly
T cell response on fixed APCs (in words) [6]: responded well

Molecule: Ac1-22: N-acetylated NH2-terminal MBP peptide eluted from I-A^u (Ac-MGNHSGKRELSAEKASKDGEIH; UniProt P04370 1-22, looked up, fragment)
Copy/cell [1]: 5.7 copy/cell

B1: myelin basic protein (protein, UniProt P04370 1-250, looked up)
Myelin basic protein: MGNHSGKRELSAEKASKDGEIHRGEAGKKRSVGKLSQTASEDSDVFGEADAIQNNGTSAEDTAVTDSKHTADPKNNWQGAHPADPGNRPHLIRLFSRDAPGREDNTFKDRPSESDELQTIQEDPTAASGGLDVMASQKRPSQRSKYLATASTMDHARHGFLPRHRDTGILDSIGRFFSGDRGAPKRGSGKDSHTRTTHYGSLPQKSQHGRTQDENPVVHFFKNIVTPRTPPPSQGKGGRDSRSGSPMARR
T cell response after immunization [8]: strong T cell responses directed toward MBP121–150

The next lines start with results.

Copy/cell [1]: 18.1 copy/cell
Molecule: Ac1-16: N-acetylated NH2-terminal MBP peptide eluted from I-A^u (Ac-MGNHSGKRELSAEKAS; UniProt P04370 1-16, looked up, fragment)

Copy/cell [1]: 9.2 copy/cell
Molecule: 123-136: MBP peptide from the MBP121–150 region eluted from I-A^u (DPTAASGGLDVMAS; UniProt P04370 123-136, looked up, fragment)

Copy/cell [1]: 6.7 copy/cell
Molecule: Ac1-19: N-acetylated NH2-terminal MBP peptide eluted from I-A^u

t1/2fast (rapid-dissociation phase) [5, 9]: 3.7 h
t1/2slow (slow phase) [5, 9]: 117 h
dissociation kinetics (in words) [5]: biphasic kinetics
peptide bound in long-lived complexes (slow phase) [5, 10]: ~62%
peptide bound in short-lived complexes (faster phase) [5, 10]: ~38%
peptide bound in the long phase ([5]; incubation with I-A^u for 16 h, unpublished data): 77%
times more detected than MBP125–135 peptides [1]: ~20 times
Copy/cell [1]: 622.0 copy/cell
Molecule: MBPAc1–18: N-acetylated NH2-terminal MBP peptide containing both the MBPAc1–11 and MBP5–16 registers
T cell response on fixed APCs (in words) [6]: respond well

Copy/cell [1]: 24.4 copy/cell
Molecule: Ac1-20: N-acetylated NH2-terminal MBP peptide eluted from I-A^u (Ac-MGNHSGKRELSAEKASKDGE; UniProt P04370 1-20, looked up, fragment)

Reference: publication PMC2193784 (The Journal of Experimental Medicine, 2003)
